Source: PubChem (Sanford-Burnham Center for Chemical Genomics)
DNMT1 inh = DNMT1 (human) enzyme inhibition | DNMT1 molecular beacon, Hinp1I cleavage, fluorescence | actives 0.83% (n = 360,000) | inhibition (reported as % activation of signal), % at 10 µM | P26358; in the data active = inhibition above about 50%
STEP inh = STEP (human) phosphatase inhibition; recombinant STEP, OMFP fluorogenic substrate, fluorescence; inhibition, % at 20 µM; actives 0.25% (n = 360,000); AID 588621;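 active = inhibition at 20 µM, scaled per plate between control wells, above about 37%, limit read from the data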
Target sequence (P54829 whole entry, looked up): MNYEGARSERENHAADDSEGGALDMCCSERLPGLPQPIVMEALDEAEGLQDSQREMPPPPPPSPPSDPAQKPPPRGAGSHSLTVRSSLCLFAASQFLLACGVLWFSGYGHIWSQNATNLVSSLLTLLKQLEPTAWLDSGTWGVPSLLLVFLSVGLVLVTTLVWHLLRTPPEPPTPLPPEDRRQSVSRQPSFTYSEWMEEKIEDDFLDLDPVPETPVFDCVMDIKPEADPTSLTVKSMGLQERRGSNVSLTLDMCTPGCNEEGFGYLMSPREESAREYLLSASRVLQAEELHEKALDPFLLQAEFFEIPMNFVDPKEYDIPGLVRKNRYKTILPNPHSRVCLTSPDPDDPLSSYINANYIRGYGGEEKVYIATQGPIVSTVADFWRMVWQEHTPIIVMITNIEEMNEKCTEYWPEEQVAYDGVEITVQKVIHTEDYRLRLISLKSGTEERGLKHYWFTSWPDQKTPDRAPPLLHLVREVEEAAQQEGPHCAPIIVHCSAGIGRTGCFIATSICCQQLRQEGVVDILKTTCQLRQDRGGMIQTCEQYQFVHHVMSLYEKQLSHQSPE
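Test system: STEP tyrosine phosphatase / Reagent: OMFP at 25 µM / Doses: 20 µM, 1% DMSO / Read-out: percent inhibition scaled to no-enzyme and uninhibited-enzyme controls, plate-pattern corrected / Detection: FITC-channel fluorescence of OMFP product / Medium: Bis-Tris buffer pH 6.0, 2.5 mM DTT, 0.005% Tween 20 / Schedule: 20 min at room temperature, dark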
HKDC1 inh = inhibitors of human hexokinase HKDC1; inhibition, % at 20 µM; Q2TB90; recombinant HKDC1, G6PDH/diaphorase resazurin coupled fluorescence; actives 0.16% (n = 340,000);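 active = inhibition above about 35% when tested at 20 µM, limit read from the data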
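test system = in-house recombinant HK5 (HKDC1) enzyme | amount = HKDC1 at 5 µg/mL | control set = DMSO-enzyme wells negative, buffer-substituted wells positive | compound = one dose of 20 µM, 1% DMSO | schedule = reaction time 90 min, room temperature, protected from light | technique = resorufin fluorescence at 613 nm | reagent = glucose with 1 mM ATP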
SUMO1 PPI mod = alters human SUMO1 binding to SIM partners; P63165; actives 0.33% (n = 360,000); SUMO1 binding to a labelled peptide, TR-FRET, 1 h; inhibition, % at 20 µM; AID 602429; in the data active = inhibition above about 37%
Target sequence (P63165 whole entry, looked up): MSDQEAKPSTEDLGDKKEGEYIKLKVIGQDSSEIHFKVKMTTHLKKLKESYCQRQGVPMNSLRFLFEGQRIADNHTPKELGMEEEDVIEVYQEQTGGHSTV
LMPTP inh = blocks human LMPTP phosphatase; inhibition, % at 20 µM; recombinant LMPTP-A, OMFP fluorogenic substrate, fluorescence intensity; actives 0.22% (n = 360,000); AID 651560; P24666;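 active = compounds that cut the enzyme signal by at least half of the control window in the single-dose screen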
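Assay system: LMPTP-A enzyme. Input: 0.625 nM LMPTP-A final. Probe or stimulus: 400 µM OMFP. Compound dosing: single 20 µM dose. Schedule: 50 min dark incubation at room temperature. Detection: fluorescence intensity of OMFP turnover product. Read-out: percent inhibition versus substrate-only and uninhibited controls. Benchmarks: no-enzyme low control, uninhibited high control.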
Scp1 inh = blocks human Scp-1 phosphatase activity; Recombinant Scp1, phosphopeptide, malachite green phosphate absorbance; inhibition, % at 20 µM; actives 0.88% (n = 340,000);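 active = inhibition above about 50% at 20 µM, limit read from the data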
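System: truncated SCP-1 phosphatase (76-261aa); medium: Tris acetate buffer pH 5.5 with MgCl2 and Tween-20; incubation: 45 min room-temperature reaction, 5 min colour, 30 min stabiliser; compound: single 20 µM dose, 1% DMSO; reagent: Phosphorylated 17-residue peptide substrate; read-out: % inhibition at 20 µM; technique: colorimetric free-phosphate detection, absorbance 630 nm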
HKDC1 act conf = confirmation of human HKDC1 activators | AID 504708 | actives 14% (n = 740) | recombinant HKDC1, G6PDH/diaphorase resazurin fluorescence; active compounds read low | shares compounds with HKDC1 inh | inhibition, % at 20 µM;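 active = inhibition at or below a set negative limit, negative inhibition meaning the enzyme was activated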
Each line names hits and unclear results; the compound was inactive in the other large screens (follow-up assays come after a bar, where shown). A selection: hits, their analogues and other compounds. The true share with any hit is near 1.8%.

O=C(CNC(=O)c1ccncc1)N/N=C/c1ccc(O)cc1O	none | HKDC1 act conf inactive
CCC1=NN2C(=N)/C(=C/c3c(C)nn(-c4ccccc4)c3Cl)C(=O)N=C2S1	none
CC(=O)c1ccc(OCCCC(=O)NC(C)c2ccc(S(N)(=O)=O)cc2)cc1 (stereo not drawn)	none
S=C(NCc1ccccn1)NN=Cc1ccccn1	none | HKDC1 act conf -45
Cc1ccc(S(=O)(=O)NC(=O)NC(C)c2ccc(F)cc2)cc1 (stereo not drawn)	none
CC(C)(C)n1[nH]c2c3c(ccc2c1=O)C(=O)c1ccccc1C3=O	HKDC1 inh 42 | HKDC1 act conf inactive
Cc1cccc(N=C2NN=C(c3c(C)[nH]c4ccccc34)CS2)c1	none | HKDC1 act conf inactive
COc1cc2c(cc1OC)C(C(=O)NCCN(C)C)C(c1cccs1)N(C)C2=O (stereo not drawn)	none
CC1=C(C(=O)O)N2C(=O)C(NC(=O)c3nn(C)c(C)c3Cl)C2SC1 (stereo not drawn)	none
CCOP(=O)(c1ccc(N(C)C)cc1)C(O)c1ccc(OC)cc1 (stereo not drawn)	HKDC1 inh 56 | HKDC1 act conf inactive
O=[N+]([O-])c1ccccc1N/N=C\c1ccccc1Cl	none
Cc1cc(C)c2c(=O)[nH]cnc2n1	HKDC1 inh 64 | HKDC1 act conf inactive
CCC(CC)c1nnc(NC(=O)Cc2c[nH]c3ccccc23)s1	none (no result: HKDC1 inh, Scp1 inh)
CC(=O)C1=C(c2ccccc2)N(C(C)=O)n2c(C)nnc2S1	none | HKDC1 act conf -125
O=C(O)c1ccc(NC2=C/C(=N/S(=O)(=O)c3ccccc3)c3ccccc3C2=O)cc1	DNMT1 inh 70, HKDC1 inh 72, SUMO1 PPI mod 62 | HKDC1 act conf inactive
O=C(O)c1cccc2cccc(-c3c4ccc(=O)c(O)c-4oc4c(O)c(O)ccc34)c12	DNMT1 inh 70, STEP inh 99, HKDC1 inh 70, SUMO1 PPI mod 119, LMPTP inh 95, Scp1 inh 104 | HKDC1 act conf inactive
CC(=O)c1ccc(NC(=O)C2CCN(S(=O)(=O)c3ccc4c(c3)N(C(C)=O)CCO4)CC2)cc1	none
CCOC(=O)C1=CN2CCC[C@H]2CC1=O	none
O=C(NNC(=O)c1cccnc1)NC1CCCCC1	none | HKDC1 act conf inactive
CC(C)CCNC(=O)c1cc(-c2ccco2)nc2ccccc12	none
CC(=NNC(=S)SCc1ccccc1)c1ccccn1	none | HKDC1 act conf -28
Cc1cc(C2=NNC(=Nc3ccc(S(=O)(=O)N4CCOCC4)cc3)SC2)c(C)n1C	none | HKDC1 act conf -47
O=C(Nc1nnc(-c2cccs2)o1)C1CC1	none
Cc1cc2cc(CN(Cc3cccs3)S(=O)(=O)c3ccc4c(c3)OCCO4)c(=O)[nH]c2cc1C	none | HKDC1 act conf inactive
N#CC(C#N)=c1ccc2c(c1)N1C3=C(CCCC3)CC3CCCCC31N=2 (stereo not drawn)	HKDC1 inh 39 | HKDC1 act conf inactive
O=C(CNC(=O)c1ccc2c(c1)OCCO2)N/N=C/c1ccc(O)cc1O	none | HKDC1 act conf inactive
O=C(COC(=O)COc1ccccc1)NCc1ccco1	none
Cn1nc(C(C)(C)C)cc1NC(=O)Nc1cc(Cl)cc(Cl)c1	none
CC(C)C(C(=O)O)N1C(=O)/C(=C/C=C/c2ccco2)SC1=S (stereo not drawn)	DNMT1 inh 85, STEP inh 92, HKDC1 inh 51, SUMO1 PPI mod 108, LMPTP inh 78, Scp1 inh 97 | HKDC1 act conf inactive
CCCCCCCCC[n+]1cccc2c3ccccc3ccc21	none
CCOC(=O)c1ccc(N=C2C(=S)N(c3ccc(C(=O)OCC)cc3)C(=N)N2/N=C/c2ccccc2)cc1	none | HKDC1 act conf inactive
COc1cc(NC(=O)CN2CCN(S(=O)(=O)/C=C/c3ccccc3)CC2)cc(OC)c1OC	none
CCOc1ccc(-n2c(C)cc(C(=O)CCl)c2C)cc1	none | HKDC1 act conf inactive
CCOc1ccccc1C(=O)NCC(=O)NNC(=O)CN(C)S(=O)(=O)c1ccc(Cl)cc1	none
Cc1cc(C)n(CCC(=O)N/N=C/c2ccc(O)cc2O)n1	none | HKDC1 act conf inactive
Cc1cc(C)c(S(=O)(=O)/N=C2\C=C(Nc3ccc(C(=O)O)cc3)C(=O)c3ccccc32)c(C)c1	HKDC1 inh 41, SUMO1 PPI mod 58 | HKDC1 act conf inactive
CNC(=S)NC(CC(=O)OC)c1ccc2c(c1)OCO2 (stereo not drawn)	none
COc1cc(NC(=O)c2cnc(N)s2)cc(C(=O)Nc2cccc(C(F)(F)F)c2)c1	HKDC1 inh 59 | HKDC1 act conf inactive
CC1ON=C(c2ccccn2)N(Cc2ccc(S(C)(=O)=O)cc2)C1=O (stereo not drawn)	none (no result: HKDC1 inh, Scp1 inh)
COCc1cc(C2C(C(=O)c3ccco3)=C(O)C(=O)N2CCOCCO)ccc1O (stereo not drawn)	HKDC1 inh 35 | HKDC1 act conf -40
CCn1nc(C(=O)NCCc2ccc3c(c2)OCCO3)c2ccccc2c1=O	none
COc1ccc2[nH]c3c4c(ccc3c2c1)C(=O)C=CC4=O	HKDC1 inh 51 | HKDC1 act conf inactive
CC(=NNC(=S)Nc1cccc(Cl)c1)c1ccccn1	none | HKDC1 act conf -63
COc1cc(-c2ccc(Nc3ccccc3C(=O)O)c(OC)c2)ccc1Nc1ccccc1C(=O)O	DNMT1 inh 109, HKDC1 inh 42, SUMO1 PPI mod 61, Scp1 inh 70 | HKDC1 act conf inactive
O=C(CN1C(=O)/C(=C2\SC(=S)N(CCS(=O)(=O)O)C2=O)c2ccccc21)Nc1cccc(Br)c1	STEP inh 98, HKDC1 inh 58, LMPTP inh 83, Scp1 inh 101 | HKDC1 act conf inactive
O=C(Nc1nnc(SCc2ccc(F)cc2)s1)C1CC(=O)N(c2ccc3c(c2)OCCO3)C1 (stereo not drawn)	none
NNC(=O)CCC(=O)Nc1ccccc1	none
CSCc1ccc(C(=O)N2CCCC(Nc3ccc(F)cc3)C2)o1 (stereo not drawn)	none
Cc1oc(-c2cccc(Cl)c2)nc1CS(=O)(=O)CC(=O)NC1CCCC1	none
O=C(NN1CCOCC1)c1c(-c2ccccc2)sc2ccccc12	none
Cc1c(C(=O)Oc2ccc(-c3cnc4ccccc4n3)cc2)cccc1[N+](=O)[O-]	none | HKDC1 act conf inactive
COc1cccc(CC(Cc2nc3ccccc3[nH]2)c2nc3ccccc3[nH]2)c1 (stereo not drawn)	HKDC1 inh 50 | HKDC1 act conf inactive
